Measured values taken from ChEMBL document CHEMBL4411261, “Down-Regulation of the Androgen Receptor by G-Quadruplex Ligands Sensitizes Castration-Resistant Prostate Cancer Cells to Enzalutamide” (J Med Chem, 2018).
Activity calls are given as the source filed them.

Key:
Assay type in all cases: cell-based
Quadruplex DNA [1] = test: Stabilization of AR G-quadruplex oligonucleotide in human 22Rv1 cells assessed as inhibition of telomerase activity at IC50 after 48 hrs by TRAP assay
Quadruplex DNA [2] = test: Stabilization of AR G-quadruplex oligonucleotide in human 22Rv1 cells assessed as regulation of ERBB2 mRNA expression at IC50 after 48 hrs by RT-PCR analysis
In short: (§1)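 Transcripts quantified by TaqMan real-time PCR with RNaseP as normalizer; relative quantity versus untreated cells by the 2−ΔΔCt method. Panel genes measured with a 92-gene cancer-mechanism TaqMan array.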

Quadruplex DNA [3] = test: Stabilization of AR G-quadruplex oligonucleotide in human DU145 cells assessed as up-regulation of WNT1 mRNA expression at IC50 after 48 hrs by RT-PCR analysis; in short: as §1

CN(C)CCCn1c(=O)c2ccc3c(=O)n(CCCN(C)C)c(=O)c4c5[nH]c6ccccc6[nH]c5c(c1=O)c2c34.Cl.Cl
active: inhibition (Quadruplex DNA [1]) | Activity (Quadruplex DNA [2]) | Activity (Quadruplex DNA [3])
